A short description of assay [1]: Cytotoxicity against human PC3 cells assessed as growth inhibition after 72 hrs by MTT assay. The conditions noted are these: PC-3, 72 h. The class given is functional, cell-based. A digest of the protocol:
(§1)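 Cells in RPMI 1640 (PC-3, A549, MDA-MB-231) or DMEM (U87MG, MCF-7) with 10% FBS, passages 4-10, were seeded at 3000-5000 per well and left 24 h. Compounds in DMSO/medium were added for 72 h; DMSO served as control. MTT (5 mg/mL) was added for 4 h and formazan dissolved in DMSO. Absorbance was read at 570 nm minus 630 nm. % inhibition was taken versus DMSO, with IC50 by probit; mean ± SD of three experiments in triplicate.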

A further assay deals with MCF7. Briefly: Cytotoxicity against human MCF7 cells assessed as growth inhibition after 72 hrs by MTT assay. The class given is functional, cell-based. The conditions noted are these: MCF7, 72 h. A digest of the protocol:
as §1

Assay [2] can be described thus: Cytotoxicity against human U87MG cells assessed as growth inhibition after 72 hrs by MTT assay. The class given is functional, cell-based, U-87MG ATCC. Particulars: U-87 MG. A digest of the protocol: as §1
The subject of the next assay is A549. Briefly: Cytotoxicity against human A549 cells assessed as growth inhibition after 72 hrs by MTT assay. The assay is classed as functional, cell-based. The conditions noted are these: A549, 72 h. A digest of the protocol:
as §1

The test system of a further assay is MDA-MB-231. The assay is described as follows: Cytotoxicity against human MDA-MB-231 cells assessed as growth inhibition after 72 hrs by MTT assay. The class given is functional, cell-based. The conditions noted are these: MDA-MB-231, 72 h. In outline:
as §1

We go through 13 molecules from ChEMBL document CHEMBL3763097, “Synthesis and biological evaluation of 5,10-dihydro-11H-dibenzo[b,e][1,4]diazepin-11-one structural derivatives as anti-cancer and apoptosis inducing agents” (Eur J Med Chem, 2016).

Consider `COc1cc(Cn2cc(CN3C(=O)c4ccccc4Nc4ccccc43)nn2)cc(OC)c1OC`, for which the IC50 in assay [1] is greater than 50 µM; with MCF7, 10.3 µM; in assay [2], 1.78 µM; in the assay with A549 it was 8.78 µM; in the assay with MDA-MB-231, 0.43 µM.

Consider `C#CCN1C(=O)c2ccccc2Nc2ccccc21`, for which the IC50 in assay [1] amounted to 0.98 µM; with MCF7 it was 7.63 µM; in assay [2], 22.2 µM; in the assay with A549 it was 19 µM; with MDA-MB-231, 16.5 µM.

As to `O=C1c2ccccc2Nc2ccccc2N1Cc1cn(Cc2ccccc2F)nn1`, the IC50 in assay [1] was 8.63 µM; with MCF7, 5.27 µM; in assay [2], 48.2 µM; in the assay with A549, 11.3 µM; with MDA-MB-231, greater than 50 µM.

Regarding `O=C1c2ccccc2Nc2ccccc2N1Cc1cn(Cc2ccc(Cl)cc2)nn1`, the IC50 in assay [1] was 1.12 µM; in the assay with MCF7, 39 µM; in assay [2], 24.3 µM; with A549 it was 4.97 µM; in the assay with MDA-MB-231, 2.31 µM.

`O=C1c2ccccc2Nc2ccccc2N1Cc1cn(Cc2ccc([N+](=O)[O-])cc2)nn1`: the IC50 in assay [1] was greater than 50 µM; in the assay on MCF7 it was 0.93 µM; in assay [2] it was 32.9 µM; in the assay on A549 it was 47.9 µM; with MDA-MB-231, 42.6 µM.

In the case of `O=C1c2ccccc2Nc2ccccc2N1Cc1cn(Cc2cccc(F)c2)nn1`, the IC50 in assay [1] was determined as 7.21 µM; with MCF7, 4.12 µM; in assay [2], 2.06 µM; in the assay on A549, 8.37 µM; in the assay with MDA-MB-231, 3.53 µM.

Regarding `O=c1[nH]cc(F)c(=O)[nH]1` [FLUOROURACIL], the 50% inhibitory concentration (IC50) in assay [1] worked out at 1.44 µM; in assay [2], 3.61 µM; with A549, 3.47 µM.

Turning to `O=C1c2ccccc2Nc2ccccc2N1Cc1cn(Cc2cccc([N+](=O)[O-])c2)nn1`, the IC50 is 0.47 µM in assay [1]; 0.65 µM in the assay on MCF7; 39.4 µM in assay [2]; greater than 50 µM in the assay with A549; 1.52 µM in the assay with MDA-MB-231.

As for `O=C1c2ccccc2Nc2ccccc2N1Cc1cn(Cc2cccc3c2OCO3)nn1`, the IC50 worked out at 10.7 µM in assay [1]; 17.8 µM in the assay on MCF7; 13.5 µM in assay [2]; 10.7 µM in the assay on A549; 10.2 µM in the assay on MDA-MB-231.

Regarding `O=C1c2ccccc2Nc2ccccc2N1Cc1cn(Cc2ccc(F)cc2)nn1`, the IC50 in assay [1] is 17.3 µM; with MCF7, greater than 50 µM; in assay [2], 37.7 µM; with A549, 26.7 µM; with MDA-MB-231, 4.08 µM.

`O=C1c2ccccc2Nc2ccccc2N1Cc1cn(Cc2ccc(OC(F)(F)F)cc2)nn1`: the IC50 was greater than 50 µM in assay [1]; 29.6 µM in the assay on MCF7; greater than 50 µM in assay [2]; greater than 50 µM in the assay on A549; greater than 50 µM with MDA-MB-231.

Regarding `COc1ccc(OC)c(Cn2cc(CN3C(=O)c4ccccc4Nc4ccccc43)nn2)c1`, the IC50 is greater than 50 µM in assay [1]; 7.48 µM in the assay with MCF7; 31.2 µM in assay [2]; 13.3 µM in the assay on A549; 3.5 µM in the assay with MDA-MB-231.

For `O=C1Nc2ccccc2Nc2ccccc21`, the IC50 in assay [1] is 41.9 µM; with MCF7 it was greater than 50 µM; in assay [2] it was 8.97 µM; in the assay with A549 it was 37.1 µM; with MDA-MB-231, greater than 50 µM.
